Experimental data from ChEMBL document CHEMBL6134770, “Miniaturized click chemistry and direct screening facilitate the discovery of triazole piperazine SARS-CoV-2 Mpro inhibitors with improved metabolic stability” (RSC Med Chem, 2025).
Activity calls are given as the source filed them. How the calls were made is not given here.

Assays:
[1] = Metabolic stability in rat liver microsome assessed as parent compound remaining measured immediately in presence of NADPH by LC-MS/MS analysis; format: ADME; settings: liver microsomes, read-out: Stability
Method in brief: (§1)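 Microsomes (0.5 mg/mL) and 1 μM compound (final) in 100 mM phosphate buffer were prewarmed 5 min at 37 °C. Reactions were started with NADPH-regenerating solution; a no-NADPH control was run. Samples at 0, 5, 15, 30 and 60 min were quenched with cold MeOH:acetonitrile 1:1 containing labetalol/tolbutamide internal standards. Percent remaining is mean of n = 2. t1/2 came from the slope, and CLint was scaled with factor 1800.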

[2] = Metabolic stability in rat liver microsome assessed as intrinsic clearance measured up to 60 mins in presence of NADPH by LC-MS/MS analysis; format: ADME; settings: liver microsomes; method in brief: as §1
[3] = test system: Severe acute respiratory syndrome coronavirus 2; assay: Inhibition of SARS-CoV-2 Main protease using MCA-AVLQSGFR-Lys(Dnp)-Lys-NH2 as substrate at 5 uM preincubated for 10 mins followed by substrate addition and measured after 10 mins by FRET assay relative to control; settings: time 20.0 min
[4] = Metabolic stability in rat liver microsome assessed as half life measured up to 60 mins in presence of NADPH by LC-MS/MS analysis; format: ADME; settings: liver microsomes; method in brief: as §1
[5] = Metabolic stability in rat liver microsome assessed as parent compound remaining measured at 30 mins in presence of NADPH by LC-MS/MS analysis; format: ADME; settings: liver microsomes, read-out: Stability; method in brief: as §1
[6] = Inhibition of SARS-CoV-2 Main protease using MCA-AVLQSGFR-Lys(Dnp)-Lys-NH2 as substrate preincubated for 10 mins followed by substrate addition and measured after 10 mins by FRET assay; set-up: species or system Severe acute respiratory syndrome coronavirus 2
Method in brief: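 Mpro (1.5 μM stock) was preincubated with purified compound for 10 min at 37 °C in Tris–HCl/NaCl, pH 7.3. FRET substrate was then added and fluorescence (ex 320/em 405) followed for 10 min. Inhibition was calculated from initial 60 s slopes versus control and blank wells. Compounds were tested at 0.1, 0.5, 1, 5 and 10 μM in three independent experiments, and IC50 was fitted.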

[7] = Metabolic stability in rat liver microsome assessed as parent compound remaining measured at 60 mins in presence of NADPH by LC-MS/MS analysis; format: ADME; settings: liver microsomes, read-out: Stability; method in brief: as §1
[8] = Metabolic stability in rat liver microsome assessed as parent compound remaining measured at 5 mins in presence of NADPH by LC-MS/MS analysis; format: ADME; settings: liver microsomes, read-out: Stability; method in brief: as §1
SARS-CoV-2 [9] = assay: Antiviral activity against SARS-CoV-2 infected in African green monkey Vero E6 cells pre-infected with cells for 1 hr followed by compound treatment and measured after 25 to 26 hrs by ELISPOT assay; format: functional, organism-based; settings: Severe acute respiratory syndrome coronavirus 2, Vero C1008
[10] = Metabolic stability in rat liver microsome assessed as parent compound remaining measured at 15 mins in presence of NADPH by LC-MS/MS analysis; format: ADME; settings: liver microsomes, read-out: Stability; method in brief: as §1
[11] = Drug degradation in rat liver microsome measured within 15 mins in presence of NADPH by LC-MS/MS analysis; format: ADME; settings: liver microsomes, read-out: Drug degradation; method in brief: as §1
[12] = Cytotoxicity against African green monkey Vero E6 cells assessed as cell viability measured for 26 hrs by MTS assay; format: toxicity, cell-based, Vero C1008; settings: chlorocebus sabaeus
Method in brief: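 Vero E6 cells were seeded at 1.7 × 10^4 per well in DMEM/10% FBS for 24 h. They were then exposed to compound in DMEM/5% FBS (final 1% DMSO) for 26 h at 37 °C, 5% CO2. MTS/PMS was added for 4 h and A490 read, minus media blank, normalised to DMSO wells. CC50 was fitted by four-parameter model with bottom fixed at zero, from ≥3 replicates.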

SARS-CoV-2 [13] = assay: Antiviral activity against SARS-CoV-2; format: functional, organism-based; settings: Severe acute respiratory syndrome coronavirus 2

SMILES | remaining at 0 min [1] | CLint scaled [2] | inhibition [3] | half-life [4] | remaining at 0.5 h [5] | IC50 [6] | remaining at 1 h [7] | remaining at 5 min [8] | EC50 (SARS-CoV-2 [9]) | remaining at 0.25 h [10] | metabolised at 0.25 h [11] | CC50 at 26 h [12] | EC50 (SARS-CoV-2 [13])
O=C(c1cccnc1)N1CCN(c2ccc(Cl)c(Cl)c2)[C@H](c2cn(-c3ccc(CO)cc3)nn2)C1 | 100% | 242 mL/min/kg | Active | 10.3 min | 13.3% | 1870 nM | 5.1% | 70.7% | 6990 nM | 36.5% |  |  | 
O=C(NCc1cccs1)[C@@H]1CN(C(=O)c2cccnc2)CCN1c1ccc(Cl)c(Cl)c1 | 100% | 994 mL/min/kg | Active | 2.51 min | 0% | 390 nM | 0% | 22.7% | 1780 nM | 1.56% | 100% |  | 
O=C(c1cccnc1)N1CCN(c2ccc(Cl)c(Cl)c2)[C@H](c2cn(-c3ccc4c(c3)OCO4)nn2)C1 |  |  | Active |  |  | 2230 nM |  |  | 6320 nM |  |  | > 100000 nM | 
O=C(O)Cc1ccccc1Nc1c(Cl)cccc1Cl [DICLOFENAC] |  | 150 mL/min/kg |  | 16.6 min |  |  |  |  |  |  |  |  | 
Cn1cnc(Cn2c(=O)[nH]/c(=N\c3cc4cn(C)nc4cc3Cl)n(Cc3cc(F)c(F)cc3F)c2=O)n1 |  |  |  |  |  |  |  |  |  |  |  |  | 110 nM
